Results from paper PMC11223228 (ACS Omega, 2024).

Target: T1, EhPSP (Entamoeba histolytica, UniProt N9V397)
T1 sequence (N9V397 1-205): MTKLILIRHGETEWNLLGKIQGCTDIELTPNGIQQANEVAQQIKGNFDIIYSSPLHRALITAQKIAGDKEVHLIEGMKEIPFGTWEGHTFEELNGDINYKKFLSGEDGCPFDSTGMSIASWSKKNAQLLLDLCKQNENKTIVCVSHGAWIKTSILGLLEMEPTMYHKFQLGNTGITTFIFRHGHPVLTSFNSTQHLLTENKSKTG
Assay: In vitro enzyme inhibition assay of EhPSP phosphatase activity
Type: biochemical
Conditions: for inhibition of enzymatic activity (in words): 21 compounds tested
Method in brief: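 Recombinant C-terminal 6X-His EhPSP, expressed in E. coli BL21 (DE3) and purified by Ni-NTA then size exclusion. Reaction in 50 mM HEPES-NaOH pH 8.0, 1 mM DTT, 1 mM EDTA, 25 μg enzyme. Compound preincubated 10 min RT, then OPLS added and run 2−5 min RT. Stopped with malachite green, A630 of released phosphate. % inhibition vs no-compound control, IC50 from log-concentration curve.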

Cc1nc2ccc(CN(C)c3ccc(C(=O)N[C@@H](CCC(=O)O)C(=O)O)s3)cc2c(=O)[nH]1 [Raltitrexed, (2S)-2-[[5-[methyl-[(2-methyl-4-oxo-3H-quinazolin-6-yl)methyl]amino]thiophene-2-carbonyl]amino]pentanedioic acid]
inhibition of enzymatic activity (in words): displayed the inhibition of enzymatic activity
IC50 (IC50, OPLS 2.0 mM, compound 20 nM to 500 μM): ~368 µM

O=S(=O)(O)c1ccc2c(S(=O)(=O)O)cccc2c1 [AE-562/12222184, 1,6-naphthalenedisulfonic acid]
inhibition of enzymatic activity (in words): displayed the inhibition of enzymatic activity
